Measured values reported in ChEMBL document CHEMBL4840303, “Design, synthesis, biological evaluation and pharmacophore model analysis of novel tetrahydropyrrolo[3,4-c]pyrazol derivatives as potential TRKs inhibitors” (Eur J Med Chem, 2021).
pIC50: −log10 of the molar value.

Key:
[1] = test system: KM12; experiment: Cell cycle arrest in human KM12 cells assessed as accumulation of cells at S phase at 250 nM measured after 48 hrs by AnnexinV-FITC/PI staining based flowcytometry method relative to control; assay type: functional
[2] = test system: KM12; experiment: Induction of apoptosis in human KM12 cells assessed as early apoptotic cells at 125 nM measured after 48 hrs by AnnexinV-FITC/PI staining based flowcytometry assay relative to control; assay type: functional
Procedure, shortened: (§1)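 They were detached with trypsin, washed twice in PBS, and 10^5 cells were suspended in Annexin V binding buffer. Cells were stained with FITC-Annexin V and PI for 10 min at room temperature in the dark, diluted with PBS and analysed by flow cytometry.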

[3] = test system: KM12; experiment: Cell cycle arrest in human KM12 cells assessed as accumulation of cells at G1 phase at 250 nM measured after 48 hrs by AnnexinV-FITC/PI staining based flowcytometry method relative to control; assay type: functional
[4] = biological target: Proto-oncogene tyrosine-protein kinase ROS (Homo sapiens) (UniProt P08922); experiment: Inhibition of recombinant GST-tagged human ROS1 expressed in baculovirus expression system at 1 uM measured by select screen assay relative to control
Procedure, shortened: (§2)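 Single-concentration profiling at 1.0 µM in a 28-kinase SelectScreen panel; percent inhibition reported.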

[5] = test system: KM12; experiment: Cell cycle arrest in human KM12 cells assessed as accumulation of cells at G1 phase at 500 nM measured after 48 hrs by AnnexinV-FITC/PI staining based flowcytometry method relative to control; assay type: functional
[6] = biological target: Serine/threonine-protein kinase PAK 4 (Homo sapiens) (UniProt O96013); experiment: Inhibition of recombinant GST-tagged human PAK4 (295 to 591 residues) expressed in baculovirus expression system at 1 uM measured by select screen assay relative to control; procedure, shortened: as §2
[7] = test system: KM12; experiment: Cell cycle arrest in human KM12 cells assessed as accumulation of cells at greater G1 phase at 1000 nM measured after 48 hrs by AnnexinV-FITC/PI staining based flowcytometry method relative to control; assay type: functional
[8] = Stability in human plasma assessed as half life incubated for 0 mins by LC-MS/MS analysis; assay type: ADME, cell-free
Procedure, shortened: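 Pooled frozen human plasma thawed at 37 °C, centrifuged to remove clots, pH adjusted to 7.4 if required. Spiked to 2 µM final (from 100 µM dosing solution), in duplicate, incubated at 37 °C in a water bath. Sampled at 0, 10, 30, 60 and 120 min, quenched with acetonitrile stop solution containing internal standards, centrifuged, and supernatant analysed by LC-MS/MS for percent remaining.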

[9] = test system: KM12; experiment: Induction of apoptosis in human KM12 cells assessed as late apoptotic cells at 125 nM measured after 48 hrs by AnnexinV-FITC/PI staining based flowcytometry assay relative to control; assay type: functional; procedure, shortened: as §1
[10] = biological target: Serine/threonine-protein kinase pim-1 (Homo sapiens) (UniProt P11309); experiment: Inhibition of recombinant His-tagged full length human PIM1 expressed in baculovirus expression system at 1 uM measured by select screen assay relative to control; procedure, shortened: as §2
[11] = AUC (0 to infinity) in Sprague dawley rat at 1 mg/kg, iv; assay type: ADME, organism-based; parameters: time infinity, route intravenous, dose 1 mg/kg; settings: in vivo
Procedure, shortened: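 Blood was collected into heparin tubes at specified time points and centrifuged at once (4 °C, 4000 rpm, 20 min). Plasma levels were quantified by LC-MS/MS. Parameters came from noncompartmental analysis.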

[12] = test system: KM12; experiment: Cell cycle arrest in human KM12 cells assessed as accumulation of cells at G2 phase at 500 nM measured after 48 hrs by AnnexinV-FITC/PI staining based flowcytometry method relative to control; assay type: functional
[13] = Volume of distribution at steady state in Sprague dawley rat at 1 mg/kg, iv; assay type: ADME, organism-based; settings: in vivo, read-out: Vdss
Procedure, shortened: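 Single intravenous dose of 1 mg/kg to SD rats (n = 3 per group). Blood collected into heparinised tubes at specified times, centrifuged at 4 °C, and quantified by LC-MS/MS. Steady-state volume of distribution obtained by noncompartmental analysis.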

[14] = test system: KM12; experiment: Induction of apoptosis in human KM12 cells assessed as necrotic cells at 62.5 nM measured after 48 hrs by AnnexinV-FITC/PI staining based flowcytometry assay relative to control; assay type: functional
Procedure, shortened: (§3)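 10^5 cells in Annexin V binding buffer stained with FITC-Annexin V and PI for 10 min at room temperature in the dark, diluted with PBS and analysed by flow cytometry (FITC 494/518 nm, PI 535/617 nm).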

[15] = biological target: Aurora kinase A (Homo sapiens) (UniProt O14965); experiment: Inhibition of recombinant His-tagged full length human Aurora A expressed in baculovirus expression system at 1 uM measured by select screen assay relative to control; procedure, shortened: as §2
[16] = MRT in Sprague dawley rat at 1 mg/kg, iv; assay type: ADME, organism-based; settings: in vivo
Procedure, shortened: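 Male-unspecified SD rats, n = 3 per group, single i.v. dose 1 mg/kg or oral 3 mg/kg. Blood drawn into heparin tubes at set times, centrifuged at 4 °C, plasma quantified by LC-MS/MS; noncompartmental parameters fitted.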

[17] = biological target: Hepatocyte growth factor receptor (Homo sapiens) (UniProt P08581); experiment: Inhibition of recombinant His-tagged human MET expressed in baculovirus expression system at 1 uM measured by select screen assay relative to control; procedure, shortened: as §2
[18] = test system: KM12; experiment: Induction of apoptosis in human KM12 cells assessed as viable cells at 500 nM measured after 48 hrs by AnnexinV-FITC/PI staining based flowcytometry assay relative to control; assay type: functional; settings: read-out: Activity; procedure, shortened: as §3
[19] = test system: KM12; experiment: Cell cycle arrest in human KM12 cells assessed as accumulation of cells at greater G1 phase at 62.5 nM measured after 48 hrs by AnnexinV-FITC/PI staining based flowcytometry method relative to control; assay type: functional
[20] = test system: KM12; experiment: Cell cycle arrest in human KM12 cells assessed as accumulation of cells at S phase at 500 nM measured after 48 hrs by AnnexinV-FITC/PI staining based flowcytometry method relative to control; assay type: functional
[21] = biological target: ALK tyrosine kinase receptor (Homo sapiens) (UniProt Q9UM73); experiment: Inhibition of recombinant GST-tagged human ALK expressed in baculovirus expression system at 1 uM measured by select screen assay relative to control; procedure, shortened: as §2
[22] = test system: KM12; experiment: Cell cycle arrest in human KM12 cells assessed as accumulation of cells at G1 phase at 62.5 nM measured after 48 hrs by AnnexinV-FITC/PI staining based flowcytometry method relative to control; assay type: functional
[23] = test system: KM12; experiment: Cell cycle arrest in human KM12 cells assessed as accumulation of cells at S phase at 62.5 nM measured after 48 hrs by AnnexinV-FITC/PI staining based flowcytometry method relative to control; assay type: functional
[24] = biological target: BDNF/NT-3 growth factors receptor (Homo sapiens, UniProt Q16620); experiment: Inhibition of N-terminal GST-tagged human TRKB (456 to 822 residues) expressed in baculovirus infected Sf21 cells using TK as substrate in presence of ATP measured after 40 mins by HTRF assay
[25] = biological target: Dual specificity mitogen-activated protein kinase kinase 1 (Homo sapiens) (UniProt Q02750); experiment: Inhibition of recombinant His-tagged full length human MEK expressed in baculovirus expression system at 1 uM measured by select screen assay relative to control; procedure, shortened: as §2
[26] = test system: A549; experiment: cells; settings: Homo sapiens, A549, 72 h
[27] = test system: KM12; experiment: Cell cycle arrest in human KM12 cells assessed as accumulation of cells at G1 phase at 1000 nM measured after 48 hrs by AnnexinV-FITC/PI staining based flowcytometry method relative to control; assay type: functional

Serine/threonine-protein kinase PAK 4 (Homo sapiens), sequence (O96013 whole entry, looked up, the tested form may be a part): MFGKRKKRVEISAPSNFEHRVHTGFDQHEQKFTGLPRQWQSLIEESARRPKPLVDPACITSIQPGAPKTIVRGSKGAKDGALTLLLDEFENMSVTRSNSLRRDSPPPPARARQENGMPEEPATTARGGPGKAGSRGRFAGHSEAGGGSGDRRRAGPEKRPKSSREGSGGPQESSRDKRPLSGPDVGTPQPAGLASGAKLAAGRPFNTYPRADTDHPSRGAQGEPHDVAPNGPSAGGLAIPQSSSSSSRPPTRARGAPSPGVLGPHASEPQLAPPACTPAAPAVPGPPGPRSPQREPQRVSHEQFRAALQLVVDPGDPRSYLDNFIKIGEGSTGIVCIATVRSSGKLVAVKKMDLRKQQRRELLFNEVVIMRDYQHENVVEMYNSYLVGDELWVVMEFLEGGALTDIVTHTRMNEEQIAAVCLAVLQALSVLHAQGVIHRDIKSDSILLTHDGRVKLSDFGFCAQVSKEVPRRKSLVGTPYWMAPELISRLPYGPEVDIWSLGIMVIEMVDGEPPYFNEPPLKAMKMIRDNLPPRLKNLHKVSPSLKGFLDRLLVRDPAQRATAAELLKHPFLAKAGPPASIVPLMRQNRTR
Aurora kinase A (Homo sapiens), sequence (O14965 whole entry): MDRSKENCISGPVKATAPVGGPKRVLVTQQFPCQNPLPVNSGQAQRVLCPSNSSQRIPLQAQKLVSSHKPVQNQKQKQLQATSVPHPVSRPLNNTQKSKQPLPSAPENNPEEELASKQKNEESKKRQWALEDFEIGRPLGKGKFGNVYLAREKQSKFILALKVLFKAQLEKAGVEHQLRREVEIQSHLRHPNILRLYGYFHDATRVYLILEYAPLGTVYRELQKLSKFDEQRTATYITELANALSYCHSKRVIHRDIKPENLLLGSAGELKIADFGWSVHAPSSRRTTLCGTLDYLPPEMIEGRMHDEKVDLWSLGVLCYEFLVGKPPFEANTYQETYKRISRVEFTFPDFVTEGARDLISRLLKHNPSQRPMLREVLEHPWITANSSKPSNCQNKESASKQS
ALK tyrosine kinase receptor (Homo sapiens), sequence (Q9UM73 19-1620 limits assumed): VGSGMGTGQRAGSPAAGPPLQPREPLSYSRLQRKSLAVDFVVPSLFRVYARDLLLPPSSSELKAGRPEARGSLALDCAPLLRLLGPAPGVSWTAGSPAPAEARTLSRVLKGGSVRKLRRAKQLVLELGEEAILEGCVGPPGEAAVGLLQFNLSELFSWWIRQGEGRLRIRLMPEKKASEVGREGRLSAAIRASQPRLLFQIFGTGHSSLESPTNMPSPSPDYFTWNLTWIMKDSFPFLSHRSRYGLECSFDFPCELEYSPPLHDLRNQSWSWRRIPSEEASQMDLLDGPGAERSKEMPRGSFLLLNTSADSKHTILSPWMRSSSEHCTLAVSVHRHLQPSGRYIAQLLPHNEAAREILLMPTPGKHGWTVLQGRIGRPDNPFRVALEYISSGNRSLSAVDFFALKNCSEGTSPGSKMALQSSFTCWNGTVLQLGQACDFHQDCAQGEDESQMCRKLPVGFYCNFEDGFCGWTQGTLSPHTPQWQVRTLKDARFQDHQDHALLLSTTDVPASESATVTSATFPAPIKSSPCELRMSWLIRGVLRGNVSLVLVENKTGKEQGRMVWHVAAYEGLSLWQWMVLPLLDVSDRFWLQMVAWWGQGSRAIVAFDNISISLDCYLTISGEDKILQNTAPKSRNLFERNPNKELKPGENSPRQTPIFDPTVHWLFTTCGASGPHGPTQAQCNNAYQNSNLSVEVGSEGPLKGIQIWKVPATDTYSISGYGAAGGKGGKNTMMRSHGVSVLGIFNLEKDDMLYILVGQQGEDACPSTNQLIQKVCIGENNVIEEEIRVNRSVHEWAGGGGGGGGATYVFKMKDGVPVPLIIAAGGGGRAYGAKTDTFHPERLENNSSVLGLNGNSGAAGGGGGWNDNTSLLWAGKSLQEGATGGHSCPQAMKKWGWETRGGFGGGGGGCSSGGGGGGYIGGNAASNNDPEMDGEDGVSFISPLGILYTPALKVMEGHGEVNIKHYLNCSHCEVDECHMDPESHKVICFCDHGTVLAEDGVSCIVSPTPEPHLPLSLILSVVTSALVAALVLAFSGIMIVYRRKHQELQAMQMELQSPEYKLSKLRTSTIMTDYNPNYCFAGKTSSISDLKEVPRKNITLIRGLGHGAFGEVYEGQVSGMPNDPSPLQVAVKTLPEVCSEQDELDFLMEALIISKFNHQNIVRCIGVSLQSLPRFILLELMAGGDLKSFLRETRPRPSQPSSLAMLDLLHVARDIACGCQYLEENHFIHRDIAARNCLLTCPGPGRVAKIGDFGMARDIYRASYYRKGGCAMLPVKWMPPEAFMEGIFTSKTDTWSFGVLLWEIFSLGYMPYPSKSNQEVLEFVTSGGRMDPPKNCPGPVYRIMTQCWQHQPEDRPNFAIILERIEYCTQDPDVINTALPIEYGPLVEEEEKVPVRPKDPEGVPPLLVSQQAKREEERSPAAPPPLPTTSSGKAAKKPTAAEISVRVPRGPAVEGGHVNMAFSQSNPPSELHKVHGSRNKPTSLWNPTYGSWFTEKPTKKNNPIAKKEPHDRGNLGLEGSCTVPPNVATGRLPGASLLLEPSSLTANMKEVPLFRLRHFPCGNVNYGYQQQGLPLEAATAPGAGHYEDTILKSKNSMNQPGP
Proto-oncogene tyrosine-protein kinase ROS (Homo sapiens), sequence (P08922 whole entry): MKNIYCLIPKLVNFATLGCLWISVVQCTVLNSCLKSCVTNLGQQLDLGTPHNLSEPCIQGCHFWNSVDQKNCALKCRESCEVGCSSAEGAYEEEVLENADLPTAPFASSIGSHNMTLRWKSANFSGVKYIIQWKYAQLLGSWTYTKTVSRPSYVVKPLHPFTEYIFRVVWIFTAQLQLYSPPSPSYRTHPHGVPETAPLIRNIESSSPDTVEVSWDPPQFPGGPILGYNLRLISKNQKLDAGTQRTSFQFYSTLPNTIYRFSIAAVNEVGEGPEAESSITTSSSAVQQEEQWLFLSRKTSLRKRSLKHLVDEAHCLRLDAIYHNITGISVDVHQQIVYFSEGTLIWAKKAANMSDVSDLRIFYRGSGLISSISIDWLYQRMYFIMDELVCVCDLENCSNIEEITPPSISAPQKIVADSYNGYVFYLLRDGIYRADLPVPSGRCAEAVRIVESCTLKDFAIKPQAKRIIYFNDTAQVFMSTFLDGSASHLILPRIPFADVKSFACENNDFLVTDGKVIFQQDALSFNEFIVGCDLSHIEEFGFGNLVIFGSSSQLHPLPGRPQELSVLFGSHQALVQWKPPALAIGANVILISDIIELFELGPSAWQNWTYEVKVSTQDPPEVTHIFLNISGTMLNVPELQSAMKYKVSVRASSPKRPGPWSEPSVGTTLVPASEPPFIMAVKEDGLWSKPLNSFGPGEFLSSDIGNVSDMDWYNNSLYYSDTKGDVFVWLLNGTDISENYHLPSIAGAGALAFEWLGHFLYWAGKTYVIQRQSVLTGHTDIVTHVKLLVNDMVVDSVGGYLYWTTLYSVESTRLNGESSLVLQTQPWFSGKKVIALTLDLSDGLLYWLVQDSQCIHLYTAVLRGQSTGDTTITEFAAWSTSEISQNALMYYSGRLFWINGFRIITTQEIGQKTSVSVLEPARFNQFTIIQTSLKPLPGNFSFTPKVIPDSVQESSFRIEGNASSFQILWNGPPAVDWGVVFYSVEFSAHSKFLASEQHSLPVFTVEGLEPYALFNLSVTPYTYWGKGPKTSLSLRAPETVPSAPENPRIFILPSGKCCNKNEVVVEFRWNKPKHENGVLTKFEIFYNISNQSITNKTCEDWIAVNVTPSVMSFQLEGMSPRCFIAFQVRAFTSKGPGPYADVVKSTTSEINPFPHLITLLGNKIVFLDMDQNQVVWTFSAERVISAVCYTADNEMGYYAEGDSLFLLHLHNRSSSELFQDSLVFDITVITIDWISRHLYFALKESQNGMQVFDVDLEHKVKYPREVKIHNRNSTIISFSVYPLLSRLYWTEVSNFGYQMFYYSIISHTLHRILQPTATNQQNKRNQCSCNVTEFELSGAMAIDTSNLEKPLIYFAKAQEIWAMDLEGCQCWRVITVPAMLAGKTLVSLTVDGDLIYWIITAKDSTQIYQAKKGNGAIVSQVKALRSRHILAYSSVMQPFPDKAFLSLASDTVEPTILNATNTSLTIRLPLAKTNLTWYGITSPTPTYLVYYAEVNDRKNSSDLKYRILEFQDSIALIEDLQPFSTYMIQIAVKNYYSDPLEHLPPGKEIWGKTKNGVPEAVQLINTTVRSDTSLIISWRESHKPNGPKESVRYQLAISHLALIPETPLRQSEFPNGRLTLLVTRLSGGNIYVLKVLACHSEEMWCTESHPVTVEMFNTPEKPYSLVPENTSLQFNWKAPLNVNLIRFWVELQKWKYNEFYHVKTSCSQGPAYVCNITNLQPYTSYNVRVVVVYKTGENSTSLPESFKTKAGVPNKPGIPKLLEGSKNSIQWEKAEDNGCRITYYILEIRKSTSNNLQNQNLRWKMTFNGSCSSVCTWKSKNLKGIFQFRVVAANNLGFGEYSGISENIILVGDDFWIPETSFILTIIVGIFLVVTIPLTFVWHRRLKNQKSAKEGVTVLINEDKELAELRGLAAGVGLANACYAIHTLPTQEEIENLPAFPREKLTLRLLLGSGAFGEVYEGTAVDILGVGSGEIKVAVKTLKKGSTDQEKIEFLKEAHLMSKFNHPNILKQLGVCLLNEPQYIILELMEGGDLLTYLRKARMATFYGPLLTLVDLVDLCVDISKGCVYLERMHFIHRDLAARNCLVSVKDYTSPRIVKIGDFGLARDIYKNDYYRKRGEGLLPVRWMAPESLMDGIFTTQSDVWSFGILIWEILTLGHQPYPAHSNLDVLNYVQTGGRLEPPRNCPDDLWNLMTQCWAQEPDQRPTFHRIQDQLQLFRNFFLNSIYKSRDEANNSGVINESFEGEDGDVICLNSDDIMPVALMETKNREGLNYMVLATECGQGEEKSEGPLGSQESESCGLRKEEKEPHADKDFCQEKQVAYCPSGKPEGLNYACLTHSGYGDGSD

CN1CCN(c2ccc(C(=O)Nc3n[nH]c4c3CN(Cc3cc(F)cc(F)c3)C4(C)C)cc2)CC1 gave an Activity [1] of 8.17%, an Activity [2] of 18.15% and an Activity [3] of 74%. For the same compound, the inhibition [4] was 10%, the Activity [5] was 73.9% and the inhibition [6] was 4%. The Activity [7] was 1.59%, the half-life [8] was greater than 4.82 h and the Activity [9] was 18.23%. It also gave an inhibition [10] of 0%, an AUC(0-inf) [11] of 2080 ng·h/mL and an Activity [12] of 8.75%. For the same compound, the Vd [13] was 0.892 L/kg, the Activity [14] was 0.03% and the inhibition [15] was 11%. It also gave an MRT [16] of 1.85 h, an inhibition [17] of 6% and a viability at 0.5 µM [18] of 25%. It also gave an Activity [19] of 4.25%, an Activity [20] of 6.56% and an inhibition [21] of 82%. The Activity [22] was 40.3%, the Activity [23] was 35.6% and the pIC50 [24] was 7.55. For the same compound, the inhibition [25] was 8%, the pIC50 [26] was 4.14 and the Activity [27] was 72.8%.
